Mcl1-Noxa inh: Mcl-1/Noxa interaction inhibition; TR-FRET Mcl-1/Noxa peptide binding, 2 h; AID 1022; actives 1.5% (n = 220,000); inhibition, % at 21.7 µM;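 active = compounds that cut the protein-peptide binding signal by more than 50% relative to plate controls in a single-dose test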;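 note: His-tagged Mcl-1 with rhodamine Noxa BH3 peptide and terbium anti-His antibody; 0% = Mcl-1 plus Noxa peptide wells and 100% = peptide-only wells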
Target sequence (Q07820 whole entry, looked up): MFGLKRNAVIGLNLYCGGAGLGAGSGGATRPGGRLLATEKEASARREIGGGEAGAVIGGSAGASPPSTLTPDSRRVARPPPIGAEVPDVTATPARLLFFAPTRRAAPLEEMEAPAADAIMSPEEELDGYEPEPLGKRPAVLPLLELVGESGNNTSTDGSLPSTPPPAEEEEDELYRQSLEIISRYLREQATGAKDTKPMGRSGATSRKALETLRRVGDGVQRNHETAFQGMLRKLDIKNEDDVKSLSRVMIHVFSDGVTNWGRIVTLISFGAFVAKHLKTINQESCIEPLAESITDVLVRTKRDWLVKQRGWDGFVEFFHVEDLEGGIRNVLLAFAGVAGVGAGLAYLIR
EBV gp42 block: blocks Epstein-Barr virus glycoprotein 42 binding; Fluorescence polarization binding assay, mP read-out; Q1HVG2; inhibition, % (tested at 21.74 µM); actives 0.42% (n = 220,000); in the data active = inhibition above about 50%
Mcl1-Bid inh: disrupts binding of human Mcl-1 to Bid peptide; TR-FRET Mcl-1/Bid-Dy647 peptide binding, 1536-well; Q07820; inhibition, % at 21.7 µM; actives 0.97% (n = 220,000);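 active = compounds that cut the binding signal by more than half at the single screening dose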;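 note: His-tagged Mcl-1 with europium anti-His antibody binding Bid BH3 peptide; 0% = Mcl-1 plus peptide wells and 100% = peptide-only wells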
MCL1-BIM inh: disrupts human MCL1 binding to BIM-BH3 peptide; Q07820; GST-MCL1 / FITC-Bim-BH3 fluorescence polarization; inhibition, % at 10.9 µM; actives 0.68% (n = 320,000); AID 2057;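 active = inhibition above the mean inhibition of all tested compounds plus 3 SD, set per campaign, cut at about 40% in these data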;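 note: 0% = DMSO wells and 100% = unlabeled Bim-BH3 peptide control; higher means more loss of mP so more displacement of Bim peptide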
RBBP9 inh: human RBBP9 hydrolase inhibition; O75884; recombinant RBBP9, FP-Rh probe fluorescence polarization; inhibition, % at 7.94 µM; actives 0.2% (n = 220,000); AID 1515;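 active = inhibition above the campaign mean of all tested compounds plus 3 SD, cut at about 14% in these data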;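 note: plate controls were DMSO wells with RBBP9 for no effect and wells lacking RBBP9 protein for full effect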
Target sequence (O75884 whole entry, looked up): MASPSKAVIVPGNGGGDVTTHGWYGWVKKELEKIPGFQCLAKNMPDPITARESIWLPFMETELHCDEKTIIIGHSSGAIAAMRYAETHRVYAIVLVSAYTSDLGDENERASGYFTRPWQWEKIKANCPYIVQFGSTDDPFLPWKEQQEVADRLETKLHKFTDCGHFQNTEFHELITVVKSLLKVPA
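Material: RBBP9 protein. Amount: RBBP9 at 2.5 µM in dispensed solution, before mixing. Schedule: 30 min then 45 min, 25 °C. Medium: Tris buffer pH 8.0, NaCl, Pluronic. Measured by: fluorescence polarization. Measure: percent inhibition from mP, scaled between DMSO and no-protein wells. Replication: one well per compound.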
Mcl-1 Bim block: human Bim-Mcl-1 interaction inhibition; AID 1009; inhibition, % at 10 µM; Q07820; actives 0.1% (n = 190,000); Bead-based flow cytometry, Bim peptide-Mcl-1 binding; in the data active = inhibition above about 40%;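 note: 0% = no compound tracer wells and 100% = peptide blocker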
Starred values were filed as active, the others as inactive; / = not tested or not shown. Hits are enriched below; roughly 2.2% of the tested compounds scored in any of these assays.

SMILES | Mcl1-Noxa inh | EBV gp42 block | Mcl1-Bid inh | MCL1-BIM inh | RBBP9 inh | Mcl-1 Bim block
CCC(/C=C1\Sc2ccc(OC)cc2N1CCO)=C\c1sc2ccc(OC)cc2[n+]1CCO | -97 | -8 | -94 | 21 | -82 | 42*
COc1ccc(S(=O)(=O)N2CCN(C(=O)CC3CC4CCC3C4)CC2)cc1 (configuration not stated) | / | / | / | -7 | / | /
O=C(O)c1cc2nc3c(c(C(F)(F)F)n2n1)CCc1ccccc1-3 | 2 | -24 | -25 | 15 | 1 | 1
Cc1ccc(C)n1-c1cccc(N)c1 | 22 | -10 | -77 | 45* | -8 | 3
COc1ccc(N2C(=O)CC(N3CCN(S(=O)(=O)c4c(C)cc(C)cc4C)CC3)C2=O)cc1 (configuration not stated) | / | / | / | 2 | / | /
CCCCCCn1nc(C(=O)OCC(=O)NC2CCS(=O)(=O)C2)c2ccccc2c1=O (configuration not stated) | 8 | -18 | -40 | 3 | 2 | -1
CC(=O)Nc1cc(C)c(S(C)(=O)=O)c(C)c1 | 11 | -6 | 8 | -2 | -7 | 1
COc1ccc(CCNC(=O)c2ccc(=O)[nH]n2)cc1OC | 2 | -2 | 100* | 1 | -1 | 0
CCc1nnc(NC(=O)c2ccc(-c3ccccc3Cl)o2)s1 | 20 | -4 | 53* | 5 | -2 | 1
O=C1/C(=C\c2ccco2)SC(=S)N1C1CCCCC1 | / | / | / | 19 | / | /
O=C(/C=C/c1cccnc1)c1ccc(O)cc1 | 85* | -4 | -49 | 19 | 2 | /
CCOC(=O)c1cc2c(=O)n3ccccc3nc2n(Cc2ccco2)c1=NC(=O)c1ccccc1OCC | 18 | 1 | -15 | 25 | -2 | 2
O=C(Nc1ccc(S(=O)(=O)Nc2nccs2)cc1)c1cccc(N2C(=O)c3ccccc3C2=O)c1 | 53* | -68 | -98 | 2 | -8 | -1
Cc1ccc(C2C(C(=O)c3cc4ccccc4o3)=C(O)C(=O)N2CCN2CCOCC2)o1 (configuration not stated) | 21 | -8 | 51* | 9 | -2 | -2
CCCN(Cc1nc2cc(Cl)ccc2c(=O)[nH]1)C(=O)c1ccc(S(=O)(=O)N2CCCC2)cc1 | / | / | / | -2 | / | /
O=C(CN1CCN(S(=O)(=O)c2ccc(F)c(Cl)c2)CC1)N1CCNC1=O | / | / | / | -6 | / | /
O=C(N/N=C/c1ccsc1)c1c[nH]c2ccccc12 | / | / | / | 10 | / | /
CC1(C)CC(=O)C2=C(C1)Nc1ccccc1NC2c1ccc(F)cc1 (configuration not stated) | / | / | / | 45* | / | /
CC(=O)c1sc2nc(-c3cccs3)ccc2c1N | 74* | 35 | -59 | 30 | -10 | -4
c1ccc2nc3ccccc3nc2c1 | 38 | -14 | 86* | 1 | -4 | 0
CC1=Nc2cc(C(=O)O)ccc2Sc2ccc(Br)cc21 | 57* | 1 | 44 | 23 | -4 | -2
O=C(NC(C1CC1)C1CC1)C1CCC(=O)N(CCCN2CCCC2=O)C1 (configuration not stated) | / | / | / | -1 | / | /
CC(C)c1ccc2nc3sc(C(=O)N4CCc5ccccc5C4)c(N)c3cc2c1 | 24 | 20 | -19 | -12 | -6 | 0
Cc1ccc(NC(=O)C(=O)NCCN2CCN(S(C)(=O)=O)CC2)cc1C | -6 | -5 | -25 | -2 | 2 | -1
O=C(Nc1nncs1)c1cc(S(=O)(=O)N2CCCCC2)ccc1Cl | / | / | / | 1 | / | /
SMILES | Mcl1-Noxa inh | EBV gp42 block | Mcl1-Bid inh | MCL1-BIM inh | RBBP9 inh | Mcl-1 Bim block
Cc1ccc(NC(=O)Nc2sc(=S)n(C)c2C)cc1 | 54* | -3 | -22 | 6 | 1 | 0
COc1ccc(Nc2ncccc2C(=O)NCc2ccccc2)cc1 | 11 | -17 | -7 | 2 | -6 | 0
O=C(CN1C(=O)/C(=C/c2cccc(Br)c2)SC1=S)NC1=NCCS1 | 55* | -36 | 0 | 1 | -6 | -4
Cn1nc(C(=O)NC2CCC(O)CC2)c2ccccc2c1=O (configuration not stated) | / | / | / | 0 | / | /
COC(=O)N/N=C/c1cn(CC(C)COc2ccccc2)c2ccccc12 (configuration not stated) | 3 | -7 | -17 | 0 | -5 | 4
O=C(CSc1ccccc1)Nc1ccccc1C(=O)O | 39 | -4 | 56* | 0 | -10 | 2
CC(C)c1ccc(C(=O)NNC(=O)c2ccncc2)cc1 | / | / | / | -2 | / | /
CS(=O)(=O)Cc1ccc(C(=O)N(CCc2ccccc2)Cc2ccccc2)cc1 | / | / | / | -8 | / | /
c1ccc(-c2nc(-c3ccco3)n3ccccc23)cc1 | 25 | 44 | -1 | 45* | -8 | 4
CC(C)c1nc2sc3c(=O)[nH]c(=S)[nH]c3c2c2c1CCC2 | 81* | -12 | 11 | / | -4 | 0
O=C(COC(=O)c1c2c(nc3ccccc13)CCN(Cc1ccccc1)C2)Nc1c(F)cccc1F | -2 | -27 | 10 | 41* | -2 | -3
COc1ccc(CC(=O)OC(C)C(=O)NCc2ccc3c(c2)OCO3)cc1OC (configuration not stated) | / | / | / | -5 | / | /
O=[N+]([O-])c1cccc(COc2ncnc3cc([N+](=O)[O-])ccc23)c1 | 53* | -17 | -50 | -1 | -7 | /
O=C(N/N=C/c1ccncc1)c1cccc(N/N=C/c2ccncc2)c1 | 13 | 1 | -2 | -5 | -7 | 4
O=C(O)CCC(=O)Nc1ccc(S(=O)(=O)N2CCCC2)cc1 | 4 | 5 | 5 | -6 | -7 | -2
CC(=O)Nc1c2c3c(cccc3n(C)c1=O)C(=O)c1ccccc1-2 | 10 | 9 | -15 | 50* | -3 | 0

Screening results (PubChem BioAssay)
